Assay results reported in ChEMBL document CHEMBL4325933, “Potent, Selective, and Cell-Penetrating Inhibitors of Kallikrein-Related Peptidase 4 Based on the Cyclic Peptide MCoTI-II” (ACS Med Chem Lett, 2018).
Positions of bridges follow the written chain, without caps; N, C: chain ends. Residues, ends and D or L forms follow the SMILES beside them.

Experiments:
Kallikrein-5 = target: T1, Kallikrein-5 (Homo sapiens, UniProt Q9Y337); assay: Inhibition of KLK5 (unknown origin) expressed in Pichia pastoris strain X-33 using Ac-YRSR-pNA as substrate preincubated for 30 mins followed by substrate addition and measured for 7 mins by spectrophotometric method
T1 sequence (Q9Y337 whole entry): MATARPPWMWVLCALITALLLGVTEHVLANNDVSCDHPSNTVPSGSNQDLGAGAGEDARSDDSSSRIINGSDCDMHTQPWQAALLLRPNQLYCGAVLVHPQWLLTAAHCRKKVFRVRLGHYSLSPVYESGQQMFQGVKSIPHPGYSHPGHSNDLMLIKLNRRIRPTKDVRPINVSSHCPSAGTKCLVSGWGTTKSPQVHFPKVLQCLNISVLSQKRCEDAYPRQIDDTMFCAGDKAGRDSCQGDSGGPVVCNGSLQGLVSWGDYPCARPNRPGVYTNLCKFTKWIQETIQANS

[1] = Stability in human serum at 200 uM up to 24 hrs by RP-HPLC analysis; format: ADME, cell-free
Procedure, shortened: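 Peptides incubated in human serum for up to 24 h. At each time point, the area of the peptide peak on analytical HPLC is expressed as a percentage of the peptide peak in PBS at 0 h. Three independent experiments, SD.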

Kallikrein-4 = Kallikrein-4 (Homo sapiens, UniProt Q9Y5K2); assay: Inhibition of KLK4 (unknown origin) expressed in sf9 cells using Ac-FVQR-pNA as substrate preincubated for 30 mins followed by substrate addition and measured for 7 mins by spectrophotometric method
Kallikrein-4, sequence (Q9Y5K2 whole entry): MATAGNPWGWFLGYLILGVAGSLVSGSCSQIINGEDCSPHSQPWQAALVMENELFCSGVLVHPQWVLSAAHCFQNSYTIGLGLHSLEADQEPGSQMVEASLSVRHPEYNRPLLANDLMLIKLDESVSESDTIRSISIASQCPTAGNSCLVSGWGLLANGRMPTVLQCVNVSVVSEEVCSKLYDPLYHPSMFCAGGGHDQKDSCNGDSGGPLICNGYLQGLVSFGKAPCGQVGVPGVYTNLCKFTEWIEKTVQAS

Plasminogen = Plasminogen (Homo sapiens, UniProt P00747); assay: Inhibition of plasmin (unknown origin) using Ac-RM(O2)YR-pNA as substrate preincubated for 30 mins followed by substrate addition and measured for 7 mins by spectrophotometric method
Plasminogen, sequence (P00747 97-580 limits assumed): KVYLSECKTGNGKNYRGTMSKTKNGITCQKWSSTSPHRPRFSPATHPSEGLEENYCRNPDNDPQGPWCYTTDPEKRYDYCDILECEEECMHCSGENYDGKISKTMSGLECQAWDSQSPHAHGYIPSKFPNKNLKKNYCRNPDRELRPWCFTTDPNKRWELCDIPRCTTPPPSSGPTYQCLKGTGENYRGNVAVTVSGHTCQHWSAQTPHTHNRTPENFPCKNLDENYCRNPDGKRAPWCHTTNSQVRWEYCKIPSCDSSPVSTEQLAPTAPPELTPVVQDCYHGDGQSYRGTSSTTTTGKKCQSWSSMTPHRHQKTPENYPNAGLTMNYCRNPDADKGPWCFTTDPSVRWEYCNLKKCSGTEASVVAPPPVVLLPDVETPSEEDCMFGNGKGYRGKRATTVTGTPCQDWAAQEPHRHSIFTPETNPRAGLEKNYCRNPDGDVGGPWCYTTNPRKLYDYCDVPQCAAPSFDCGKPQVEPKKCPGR
Plasminogen, sequence (P00747 581-810 limits assumed): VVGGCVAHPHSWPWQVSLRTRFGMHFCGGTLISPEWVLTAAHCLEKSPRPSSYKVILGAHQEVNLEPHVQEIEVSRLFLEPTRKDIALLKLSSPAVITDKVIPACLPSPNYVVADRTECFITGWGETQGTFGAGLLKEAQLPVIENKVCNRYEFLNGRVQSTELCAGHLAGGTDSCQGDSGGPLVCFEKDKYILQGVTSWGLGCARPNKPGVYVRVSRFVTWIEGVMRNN

Kallikrein-7 = Kallikrein-7 (Homo sapiens, UniProt P49862); assay: Inhibition of KLK7 (unknown origin) expressed in Pichia pastoris strain X-33 using KHLY-pNA as substrate preincubated for 30 mins followed by substrate addition and measured for 7 mins by spectrophotometric method
Kallikrein-7, sequence (P49862 whole entry): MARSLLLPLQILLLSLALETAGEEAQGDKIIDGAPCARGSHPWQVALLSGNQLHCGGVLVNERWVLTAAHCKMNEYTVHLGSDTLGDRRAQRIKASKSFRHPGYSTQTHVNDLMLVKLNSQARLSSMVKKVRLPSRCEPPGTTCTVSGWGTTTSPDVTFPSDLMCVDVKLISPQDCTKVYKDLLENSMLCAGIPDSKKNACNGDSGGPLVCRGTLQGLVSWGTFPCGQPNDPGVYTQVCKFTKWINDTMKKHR

Kallikrein-14 = target: T2, Kallikrein-14 (Homo sapiens, UniProt Q9P0G3); assay: Inhibition of KLK14 (unknown origin) expressed in sf9 cells using Ac-YANR-pNA as substrate preincubated for 30 mins followed by substrate addition and measured for 7 mins by spectrophotometric method
T2 sequence (Q9P0G3 whole entry): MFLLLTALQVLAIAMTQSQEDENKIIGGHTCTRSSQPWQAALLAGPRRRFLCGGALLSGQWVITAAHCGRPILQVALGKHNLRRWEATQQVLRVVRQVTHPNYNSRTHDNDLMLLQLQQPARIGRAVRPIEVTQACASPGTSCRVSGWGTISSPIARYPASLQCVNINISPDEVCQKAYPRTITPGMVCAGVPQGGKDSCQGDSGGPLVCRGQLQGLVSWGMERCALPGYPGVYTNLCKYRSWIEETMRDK

Coagulation factor X = Coagulation factor X (Homo sapiens, UniProt P00742); assay: Inhibition of factor 10a (unknown origin) using Ac-QRSR-pNA as substrate preincubated for 30 mins followed by substrate addition and measured for 7 mins by spectrophotometric method
Coagulation factor X, sequence (P00742 41-179 limits assumed): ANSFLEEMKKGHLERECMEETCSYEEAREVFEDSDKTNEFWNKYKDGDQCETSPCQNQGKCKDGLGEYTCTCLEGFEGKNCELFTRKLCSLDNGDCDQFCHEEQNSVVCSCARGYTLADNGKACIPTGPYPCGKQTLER
Coagulation factor X, sequence (P00742 235-488 limits assumed): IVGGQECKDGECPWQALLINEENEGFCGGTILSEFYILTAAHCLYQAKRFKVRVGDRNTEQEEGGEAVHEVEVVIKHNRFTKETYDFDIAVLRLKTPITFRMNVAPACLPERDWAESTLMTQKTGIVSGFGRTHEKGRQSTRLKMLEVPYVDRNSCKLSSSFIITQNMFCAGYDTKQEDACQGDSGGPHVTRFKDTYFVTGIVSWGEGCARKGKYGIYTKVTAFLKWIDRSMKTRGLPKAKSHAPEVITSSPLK

Prothrombin = Prothrombin (Homo sapiens, UniProt P00734); assay: Inhibition of thrombin (unknown origin) using Bz-FVR-pNA as substrate preincubated for 30 mins followed by substrate addition and measured for 7 mins by spectrophotometric method
Plasma kallikrein = Plasma kallikrein (Homo sapiens, UniProt P03952); assay: Inhibition of plasma kallikrein (unknown origin) using Ac-NLTR-pNA as substrate preincubated for 30 mins followed by substrate addition and measured for 7 mins by spectrophotometric method
Plasma kallikrein, sequence (P03952 20-390 limits assumed): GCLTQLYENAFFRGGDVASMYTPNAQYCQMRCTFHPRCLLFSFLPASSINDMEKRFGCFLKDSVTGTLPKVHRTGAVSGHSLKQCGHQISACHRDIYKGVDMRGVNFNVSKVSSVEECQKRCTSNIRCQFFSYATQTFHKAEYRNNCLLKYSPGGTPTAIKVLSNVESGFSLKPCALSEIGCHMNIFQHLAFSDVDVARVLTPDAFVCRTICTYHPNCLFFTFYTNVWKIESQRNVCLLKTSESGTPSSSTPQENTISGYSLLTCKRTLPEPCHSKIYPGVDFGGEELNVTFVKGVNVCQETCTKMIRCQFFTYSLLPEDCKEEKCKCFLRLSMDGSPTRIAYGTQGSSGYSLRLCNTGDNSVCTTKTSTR
Plasma kallikrein, sequence (P03952 391-638 limits assumed): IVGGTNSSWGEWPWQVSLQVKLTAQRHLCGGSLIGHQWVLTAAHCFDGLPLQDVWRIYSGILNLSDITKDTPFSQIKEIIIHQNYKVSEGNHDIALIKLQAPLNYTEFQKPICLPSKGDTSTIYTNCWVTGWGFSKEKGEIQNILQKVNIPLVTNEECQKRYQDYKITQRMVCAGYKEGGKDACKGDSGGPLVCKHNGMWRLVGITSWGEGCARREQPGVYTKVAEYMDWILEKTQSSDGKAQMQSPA

Trypsin = Trypsin (Homo sapiens, UniProt P07477+P07478+P35030); assay: Inhibition of trypsin (unknown origin) using Bz-FVR-pNA as substrate preincubated for 30 mins followed by substrate addition and measured for 7 mins by spectrophotometric method; format: protein assay
Coagulation factor XII = target: T3, Coagulation factor XII (Homo sapiens, UniProt P00748); assay: Inhibition of factor 12a (unknown origin) using Ac-QRFR-pNA as substrate preincubated for 30 mins followed by substrate addition and measured for 7 mins by spectrophotometric method
T3 sequence (P00748 whole entry): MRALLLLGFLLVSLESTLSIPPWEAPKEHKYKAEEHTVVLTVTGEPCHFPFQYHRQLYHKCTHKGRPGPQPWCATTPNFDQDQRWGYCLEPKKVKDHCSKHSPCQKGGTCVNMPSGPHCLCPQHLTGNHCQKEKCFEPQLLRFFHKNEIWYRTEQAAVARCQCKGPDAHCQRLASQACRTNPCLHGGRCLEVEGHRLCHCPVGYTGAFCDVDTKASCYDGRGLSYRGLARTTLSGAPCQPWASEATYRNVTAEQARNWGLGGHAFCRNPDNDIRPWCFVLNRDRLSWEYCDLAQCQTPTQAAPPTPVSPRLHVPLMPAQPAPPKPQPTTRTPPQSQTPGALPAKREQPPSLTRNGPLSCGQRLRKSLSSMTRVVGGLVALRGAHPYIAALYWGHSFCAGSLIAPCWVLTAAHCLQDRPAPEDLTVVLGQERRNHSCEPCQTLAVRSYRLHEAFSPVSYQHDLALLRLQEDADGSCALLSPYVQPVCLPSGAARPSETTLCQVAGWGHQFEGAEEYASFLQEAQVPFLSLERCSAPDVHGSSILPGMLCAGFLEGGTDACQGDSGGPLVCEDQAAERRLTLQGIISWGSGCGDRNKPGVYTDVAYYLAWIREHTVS

[2] = Drug uptake in human HeLa cells at 4 uM using Alexa Fluor 488 conjugated test compound after 1 hr by trypan blue dye based flow cytometry relative to HIV-Tat; format: ADME, cell-based
Procedure, shortened: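 HeLa cells given Alexa Fluor 488-conjugated peptides (4 μM). Mean fluorescence measured by flow cytometry before and after trypan blue quenching of extracellular signal. Values normalized to the HIV-TAT positive control (post-trypan blue). Three independent experiments, SD; one-way ANOVA with Tukey's post hoc test.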

HeLa = assay: Cytotoxicity against human HeLa cells up to 64 uM after 2 hrs by resazurin dye based assay; format: cell-based
Procedure, shortened: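 HeLa cells exposed to peptides for 2 h, concentrations up to 64 μM. Resazurin then added for 18 h at 37 °C. Resorufin absorbance read at 540 and 620 nm, and viability % expressed as the A620/A540 ratio. Three independent experiments, standard deviation.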

Homo sapiens [3] = organism: Homo sapiens; assay: Selectivity ratio of Ki for KLK5 (unknown origin) expressed in Pichia pastoris strain X-33 to Ki for KLK4 (unknown origin) expressed in sf9 cells
Homo sapiens [4] = organism: Homo sapiens; assay: Selectivity ratio of Ki for KLK7 (unknown origin) expressed in Pichia pastoris strain X-33 to Ki for KLK4 (unknown origin) expressed in sf9 cells
Homo sapiens [5] = organism: Homo sapiens; assay: Selectivity ratio of Ki for KLK14 (unknown origin) expressed in sf9 cells to Ki for KLK4 (unknown origin) expressed in sf9 cells
Homo sapiens [6] = organism: Homo sapiens; assay: Selectivity ratio of Ki for plasmin (unknown origin) to Ki for KLK4 (unknown origin) expressed in sf9 cells
Homo sapiens [7] = organism: Homo sapiens; assay: Selectivity ratio of Ki for factor 12a (unknown origin) to Ki for KLK4 (unknown origin) expressed in sf9 cells
Homo sapiens [8] = organism: Homo sapiens; assay: Selectivity ratio of Ki for thrombin (unknown origin) to Ki for KLK4 (unknown origin) expressed in sf9 cells
Homo sapiens [9] = organism: Homo sapiens; assay: Selectivity ratio of Ki for plasma kallikrein (unknown origin) to Ki for KLK4 (unknown origin) expressed in sf9 cells
Homo sapiens [10] = organism: Homo sapiens; assay: Selectivity ratio of Ki for factor 10a (unknown origin) to Ki for KLK4 (unknown origin) expressed in sf9 cells

Structure (SMILES)	Ki (Kallikrein-5) [µM]	Stability [1]	Ki (Kallikrein-4) [nM]	Ki (Plasminogen) [µM]	Ki (Kallikrein-7) [µM]	Ki (Kallikrein-14) [µM]	Ki (Coagulation factor X) [nM]	Ki (Prothrombin) [µM]	Ki (Plasma kallikrein) [µM]	Ki (Trypsin) [nM]	Ki (Coagulation factor XII) [µM]	Drug uptake [2]	Activity (HeLa)	other results
CC[C@H](C)[C@@H]1NC(=O)[C@@H]2CSSC[C@@H]3NC(=O)[C@H](Cc4ccccc4)NC(=O)CNC(=O)CNC(=O)[C@H](CC(=O)O)NC(=O)[C@H](CO)NC(=O)CNC(=O)[C@H](CO)NC(=O)CNC(=O)[C@@H]4CSSC[C@H](NC(=O)[C@H](CC(=O)O)NC(=O)[C@H](CO)NC(=O)[C@H](CC(=O)O)NC(=O)[C@H](CCC(N)=O)NC(=O)[C@H](CCC(N)=O)NC(=O)[C@H](CSSC[C@H](NC1=O)C(=O)N[C@@H](CCCCN)C(=O)NCC(=O)N[C@@H](CC(N)=O)C(=O)NCC(=O)N[C@@H](Cc1ccc(O)cc1)C(=O)N4)NC(=O)[C@H](CCC(N)=O)NC(=O)[C@H](CCC(N)=O)NC(=O)[C@H](CC(C)C)NC(=O)[C@H]([C@@H](C)CC)NC(=O)[C@H](CCCNC(=N)N)NC(=O)[C@H](CCC(N)=O)NC3=O)C(=O)N1CCC[C@H]1C(=O)NCC(=O)N[C@@H](C)C(=O)N2 (cyclo(ACICKGNGYCGSGSDGGFCQRILQQCQQDSDCPG); disulfide 2-19, 4-26, 10-32)	> 10	Stable	0.44	> 10	> 10	> 10	520	> 10	> 10	6.9	> 10	Not Active	Non-Toxic	
CC[C@H](C)[C@@H]1NC(=O)[C@@H]2CSSC[C@@H]3NC(=O)[C@H](Cc4ccccc4)NC(=O)CNC(=O)CNC(=O)[C@H](CC(=O)O)NC(=O)[C@H](CO)NC(=O)CNC(=O)[C@H](CO)NC(=O)CNC(=O)[C@@H]4CSSC[C@H](NC(=O)[C@H](CC(=O)O)NC(=O)[C@H](CO)NC(=O)[C@H](CC(=O)O)NC(=O)[C@H](CCCNC(=N)N)NC(=O)[C@H](CCCNC(=N)N)NC(=O)[C@H](CSSC[C@H](NC1=O)C(=O)N[C@@H](CCCNC(=N)N)C(=O)NCC(=O)N[C@@H](CC(N)=O)C(=O)NCC(=O)N[C@@H](Cc1ccc(O)cc1)C(=O)N4)NC(=O)[C@H](CCCCN)NC(=O)[C@H](CCCCN)NC(=O)[C@H](CC(C)C)NC(=O)[C@H]([C@@H](C)CC)NC(=O)[C@H](CCCNC(=N)N)NC(=O)[C@H](CCC(N)=O)NC3=O)C(=O)N1CCC[C@H]1C(=O)NCC(=O)N[C@@H](C)C(=O)N2 (cyclo(ACICRGNGYCGSGSDGGFCQRILKKCRRDSDCPG); disulfide 2-19, 4-26, 10-32)	> 10	Stable	0.1	> 10	> 10	> 10	500	> 10	> 10	31	> 10	23%	Non-Toxic	Ratio Ki (Homo sapiens [3]): > 100000; Ratio Ki (Homo sapiens [4]): > 100000; Ratio Ki (Homo sapiens [5]): > 100000; Ratio Ki (Homo sapiens [6]): > 100000; Ratio Ki (Homo sapiens [7]): > 100000; Ratio Ki (Homo sapiens [8]): > 100000; Ratio Ki (Homo sapiens [9]): > 100000; Ratio Ki (Homo sapiens [10]): 5000
